Measured values published in ChEMBL document CHEMBL5113397, “Identification, optimization, and biological evaluation of 3-O-β-chacotriosyl ursolic acid derivatives as novel SARS-CoV-2 entry inhibitors by targeting the prefusion state of spike protein” (Eur J Med Chem, 2022).
pEC50, pKd: −log10 of the molar value.

How the values were obtained:
Spike glycoprotein = Spike glycoprotein (Severe acute respiratory syndrome coronavirus 2, UniProt P0DTC2); assay: Binding affinity to SARS-CoV-2 Spike trimer protein by SPR analysis
In short: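 Compound photo-crosslinked onto the chip; recombinant S-trimer injected at a series of concentrations in PBST (0.1% Tween 20, pH 7.4). Run at 4 °C, 600 s association, 360 s dissociation, 0.5 µL/s flow. Chip regenerated with glycine-HCl pH 2.0; KD from the SPR signals.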

[1] = Cytotoxicity against human HEK293T cells overexpressing human ACE2 assessed as inhibition of cell growth incubated for 48 hrs by MTT assay; type: toxicity, cell-based, HEK-293T
In short: (§1)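 Monolayers of 293T-ACE2 or Vero E6 cells in DMEM with 10% FBS were PBS-rinsed and exposed to compounds for 48 h. MTT 0.5 mg/mL was then added for 4 h at 37 °C, formazan dissolved in DMSO, and absorbance read at 570 nm.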

SARS-CoV-2 [2] = assay: Antiviral activity against SARS-CoV-2 Wuhan-HU-1 infected African green monkey Vero E6 cells preincubated for 1 hrs followed by incubation with virus 1 hr and measured after 24 hrs by fluorescence assay; type: functional, organism-based; conditions: Severe acute respiratory syndrome coronavirus 2, Wuhan-HU-1, Vero C1008
[3] = Cytotoxicity against African green monkey Vero E6 cells assessed as inhibition of cell growth incubated for 48 hrs by MTT assay; type: toxicity, cell-based, Vero C1008; conditions: chlorocebus sabaeus; in short: as §1
[4] = Selectivity index, ratio of CC50 for cytotoxicity against African green monkey Vero E6 cells to EC50 for antiviral activity against SARS-CoV-2 Wuhan-Hu-1 infected African green monkey Vero E6 cells; type: toxicity, cell-based, Vero C1008; conditions: read-out: Ratio CC50/EC50
SARS-CoV-2 [5] = assay: Antiviral activity against SARS-CoV-2 Wuhan-HU-1 infected African green monkey Vero E6 cells assessed as reduction in N-protein expression at 0.55 to 15 uM by indirect immunofluorescence assay; type: functional, organism-based; conditions: Severe acute respiratory syndrome coronavirus 2, dose 0.55-15 µM, DDE = dose-dependent effect
SARS-CoV-2 [6] = assay: Antiviral activity against pseudovirus SARS-CoV-2 spike protein expressed in human HEK293T cells assessed as inhibition of spike protein S2 subunit mediated membrane fusion in African green monkey Vero E6 cells at 2.5 to 20 uM incubated for 0.5 hr and measured after 24 hrs by inverted fluorescence microscopy; type: functional, organism-based; conditions: Severe acute respiratory syndrome coronavirus 2, dose 2.5-20 µM, time 24.5 hrs, DDE = dose-dependent effect
In short: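 Effector HEK-293T cells were transfected with GFP/SARS-CoV-2 S plasmid, or an EGFP-only vector as control. They were treated with or without graded compound for 30 min, then overlaid on Vero-E6 target cells seeded 6 h before. After 24 h, three random fields were imaged by inverted fluorescence microscopy.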

SMILES: COc1cccc(OC)c1NC(=O)[C@]12CC[C@@H](C)[C@H](C)[C@H]1C1=CC[C@@H]3[C@@]4(C)CC[C@H](O[C@@H]5O[C@H](CO)[C@@H](O[C@@H]6O[C@@H](C)[C@H](O)[C@@H](O)[C@H]6O)[C@H](O)[C@H]5O[C@@H]5O[C@@H](C)[C@H](O)[C@@H](O)[C@H]5O)C(C)(C)[C@@H]4CC[C@@]3(C)[C@]1(C)CC2
- pKd (Spike glycoprotein): 6.11
- CC50 at 48 h [1]: > 100 µM
- pEC50 (SARS-CoV-2 [2]): 5.69
- CC50 at 48 h [3]: > 100 µM
- selectivity ratio [4]: > 48.8
- Activity (SARS-CoV-2 [5]): Dde
- inhibition (SARS-CoV-2 [6]): Dde

SMILES: COc1ccccc1NC(=O)[C@]12CC[C@@H](C)[C@H](C)[C@H]1C1=CC[C@@H]3[C@@]4(C)CC[C@H](O[C@@H]5O[C@H](CO)[C@@H](O[C@@H]6O[C@@H](C)[C@H](O)[C@@H](O)[C@H]6O)[C@H](O)[C@H]5O[C@@H]5O[C@@H](C)[C@H](O)[C@@H](O)[C@H]5O)C(C)(C)[C@@H]4CC[C@@]3(C)[C@]1(C)CC2
- pKd (Spike glycoprotein): 4.86
- CC50 at 48 h [1]: 43.3 µM
- pEC50 (SARS-CoV-2 [2]): 5.62
- CC50 at 48 h [3]: > 100 µM
- selectivity ratio [4]: > 42

SMILES: COc1ccc(CNC(=O)[C@]23CC[C@@H](C)[C@H](C)[C@H]2C2=CC[C@@H]4[C@@]5(C)CC[C@H](O[C@@H]6O[C@H](CO)[C@@H](O[C@@H]7O[C@@H](C)[C@H](O)[C@@H](O)[C@H]7O)[C@H](O)[C@H]6O[C@@H]6O[C@@H](C)[C@H](O)[C@@H](O)[C@H]6O)C(C)(C)[C@@H]5CC[C@@]4(C)[C@]2(C)CC3)cc1
- CC50 at 48 h [1]: > 100 µM

SMILES: C[C@H]1[C@H](C)CC[C@]2(C(=O)NCc3ccccc3)CC[C@]3(C)C(=CC[C@@H]4[C@@]5(C)CC[C@H](O[C@@H]6O[C@H](CO)[C@@H](O[C@@H]7O[C@@H](C)[C@H](O)[C@@H](O)[C@H]7O)[C@H](O)[C@H]6O[C@@H]6O[C@@H](C)[C@H](O)[C@@H](O)[C@H]6O)C(C)(C)[C@@H]5CC[C@]43C)[C@H]12
- CC50 at 48 h [1]: > 100 µM
